This is an account of results in ChEMBL document CHEMBL2321849, “Discovery and structure-activity relationships of small molecules that block the human immunoglobulin G-human neonatal Fc receptor (hIgG-hFcRn) protein-protein interaction” (Bioorg Med Chem Lett, 2013).

pIC50: −log10 of the molar value.

This experiment is described as follows: Inhibition of human IgG-FcRn interaction by competition ELISA. Summed up: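 Competition ELISA: test compounds at various concentrations mixed with 3 nM human IgG, then incubated on plates coated with soluble human FcRn. Inhibition of hIgG binding to shFcRn measured; IC50 reported in µM.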
For the compound `COCCNC(=O)C(C#N)c1nc2ccccc2nc1N1CCCCCC1` (stereo not given), the pIC50 was 3.92.

Consider `COc1cccc(CNC(=O)C(C#N)c2nc3ccccc3nc2N2CCCCC2)c1` (stereo not given), for which the pIC50 is < 3.30.

On to `COc1cccc(CNC(=O)C(C#N)c2nc3ccccc3nc2N2CCOCC2)c1` (stereo not given), for which the pIC50 is < 3.30.

Consider `COc1cccc(CNC(=O)C(C#N)c2nc3ccccc3nc2N2CCN(C)CC2)c1` (stereo not given), for which the pIC50 is < 3.30.

As to `COc1cccc(CNC(=O)C(C#N)c2nc3ccccc3nc2NC2CCCCCC2)c1` (stereo not given), the pIC50 was < 3.30.

On to `COc1cccc(CNC(=O)C(C#N)c2nc3ccccc3nc2NC2CC3CCC2C3)c1` (stereo not given), for which the pIC50 was < 3.30.

With `COc1cccc(CNC(=O)C(C#N)c2nc3ccccc3nc2Sc2ccccc2)c1` (stereo not given), the pIC50 was < 3.30.

With `COc1cccc(CNC(=O)C(C#N)c2nc3ccccc3nc2Nc2ccccc2)c1` (stereo not given), the negative logarithm of the IC50 (pIC50) is < 3.30.

As for `COc1cccc(CNC(=O)C(C#N)c2nc3ccccc3nc2NCc2ccccc2)c1` (stereo not given), the pIC50 was < 3.30.

Take `N#CC(C(=O)NCc1cccc(-c2nccs2)c1)c1nc2ccccc2nc1N1CCCCCC1` (stereo not given): the pIC50 was 4.40.

Consider `Cc1cncc(Oc2cccc(CNC(=O)C(C#N)c3nc4ccccc4nc3N3CCCCCC3)c2)n1` (stereo not given), for which the negative logarithm of the IC50 (pIC50) is 3.70.

In turn, `N#CC(C(=O)NCc1cccc(OCCN2CCOCC2)c1)c1nc2ccccc2nc1N1CCCCCC1` (stereo not given) showed a pIC50 of 3.40.

Turning to `CN(C)CCCOc1cccc(CNC(=O)C(C#N)c2nc3ccccc3nc2N2CCCCCC2)c1` (stereo not given), the pIC50 is 3.70.

For `N#CC(C(=O)NCc1ccc(OCCN2CCOCC2)cc1)c1nc2ccccc2nc1N1CCCCCC1` (stereo not given), the pIC50 is < 3.30.

`COc1ccc([C@@H](C)NC(=O)C(C#N)c2nc3ccccc3nc2N2CCCCCC2)cc1` (stereo not given in full) had a pIC50 of 4.40.

The compound `COc1ccc([C@H](C)NC(=O)C(C#N)c2nc3ccccc3nc2N2CCCCCC2)cc1` (stereo not given in full) showed a pIC50 of 4.40.

Regarding `COc1ccc(C(CN2CCOCC2)NC(=O)C(C#N)c2nc3ccccc3nc2N2CCCCCC2)cc1` (stereo not given), the pIC50 is 5.70.

As for `COc1cccc(CNC(=O)C(C#N)c2nc3ccc(C#N)cc3nc2N2CCCCCC2)c1` (stereo not given), the pIC50 is 4.00.

`COc1cccc(CNC(=O)C(C#N)c2nc3ccc([N+](=O)[O-])cc3nc2N2CCCCCC2)c1` (stereo not given) had a negative logarithm of the IC50 (pIC50) of 3.30.

Turning to `COc1cccc(CNC(=O)C(C#N)c2nc3cc(OC)ccc3nc2N2CCCCCC2)c1` (stereo not given), the pIC50 was < 3.30.

In the case of `COc1cccc(CNC(=O)C(C#N)c2nc3cc(Cl)c(Cl)cc3nc2N2CCCCCC2)c1` (stereo not given), the pIC50 was 4.52.

Consider `COc1cccc(CNC(=O)C(C#N)c2nc3ccc(C(=O)Nc4ccccc4)cc3nc2N2CCCCCC2)c1` (stereo not given), for which the negative logarithm of the IC50 (pIC50) is < 3.30.

In the case of `COc1cccc(CNC(=O)C(C#N)c2nc3ccc(C(=O)NCc4cccnc4)cc3nc2N2CCCCCC2)c1` (stereo not given), the pIC50 was < 3.30.

Turning to `COc1cccc(CNC(=O)C(C#N)c2nc3ccc(C(=O)NCCc4cccnc4)cc3nc2N2CCCCCC2)c1` (stereo not given), the pIC50 is < 3.30.

`COc1cccc(CNC(=O)C(C#N)c2nc3ccc(C(=O)NCCCN(C)C)cc3nc2N2CCCCCC2)c1` (stereo not given) showed a pIC50 of 3.40.

Take `COc1cccc(CNC(=O)C(C#N)c2nc3ccccc3nc2N2CCCOCC2)c1` (stereo not given): the pIC50 was < 3.30.

With `COc1cccc(CNC(=O)C(C#N)c2nc3ccccc3nc2N2CCCNCC2)c1` (stereo not given), the pIC50 was < 3.30.

On to `COc1cccc(CNC(=O)C(C#N)c2nc3ccccc3nc2N2CCCN(C)CC2)c1` (stereo not given), for which the pIC50 was < 3.30.

`COc1cccc(CNC(=O)C(C#N)c2nc3ccccc3nc2N2CCCN(C(C)=O)CC2)c1` (stereo not given): the pIC50 was < 3.30.

In the case of `COc1cccc(CNC(=O)C(C#N)c2nc3ccccc3nc2N2CCCN(CCO)CC2)c1` (stereo not given), the pIC50 was < 3.30.

Regarding `COc1cccc(CNC(=O)C(C#N)c2nc3ccccc3nc2N2CCCN(C(=O)OCc3ccccc3)CC2)c1` (stereo not given), the pIC50 was < 3.30.

For the compound `COc1cccc(CNC(=O)C(C#N)c2nc3ccccc3nc2N2CCCC3CCCCC32)c1` (stereo not given), the pIC50 was < 3.30.

`COc1cccc(CNC(=O)C(C#N)c2nc3ccccc3nc2N2CCCCCCC2)c1` (stereo not given) showed a pIC50 of 5.22.

With `N#CC(C(=O)NCc1ccco1)c1nc2ccccc2nc1N1CCCCCC1` (stereo not given), the pIC50 is < 3.00.

On to `N#CC(C(=O)NCc1cccs1)c1nc2ccccc2nc1N1CCCCCC1` (stereo not given), for which the pIC50 was < 3.00.

In turn, `N#CC(C(=O)NCc1cccc(F)c1)c1nc2ccccc2nc1N1CCCCCC1` (stereo not given) gave a negative-log IC50 (pIC50) of 3.82.

As for `N#CC(C(=O)NCc1cccc(Cl)c1)c1nc2ccccc2nc1N1CCCCCC1` (stereo not given), the pIC50 is 4.00.

For the compound `N#CC(C(=O)NCc1cccc(OC(F)(F)F)c1)c1nc2ccccc2nc1N1CCCCCC1` (stereo not given), the pIC50 was 4.10.

Turning to `COc1cccc(CNC(=O)C(C#N)c2nc3ccccc3nc2N2CCCCCC2)c1` (stereo not given), the pIC50 is 5.00.

In the case of `COc1ccc(CNC(=O)C(C#N)c2nc3ccccc3nc2N2CCCCCC2)cc1` (stereo not given), the pIC50 is 4.30.

As for `N#CC(C(=O)NCc1ccc(O)cc1)c1nc2ccccc2nc1N1CCCCCC1` (stereo not given), the pIC50 is < 3.30.

For the compound `N#Cc1ccc(CNC(=O)C(C#N)c2nc3ccccc3nc2N2CCCCCC2)cc1` (stereo not given), the negative-log IC50 (pIC50) is 4.40.

Turning to `CN(C)c1ccc(CNC(=O)C(C#N)c2nc3ccccc3nc2N2CCCCCC2)cc1` (stereo not given), the pIC50 was < 3.30.

In the case of `COc1ccccc1CNC(=O)C(C#N)c1nc2ccccc2nc1N1CCCCCC1` (stereo not given), the negative-log IC50 (pIC50) was 3.82.

On to `COc1ccc(CNC(=O)C(C#N)c2nc3ccccc3nc2N2CCCCCC2)cc1OC` (stereo not given), for which the pIC50 was 3.60.

`COc1cccc(CCNC(=O)C(C#N)c2nc3ccccc3nc2N2CCCCCC2)c1` (stereo not given) showed a pIC50 of 4.00.

On to `COc1ccc(CCNC(=O)C(C#N)c2nc3ccccc3nc2N2CCCCCC2)cc1` (stereo not given), for which the pIC50 was 3.92.

Take `N#CC(C(=O)NCCc1ccc(N)cc1)c1nc2ccccc2nc1N1CCCCCC1` (stereo not given): the pIC50 was < 3.30.

`C=CCCNC(=O)C(C#N)c1nc2ccccc2nc1N1CCCCCC1` (stereo not given): the pIC50 is < 3.60.

For `CCCCNC(=O)C(C#N)c1nc2ccccc2nc1N1CCCCCC1` (stereo not given), the pIC50 is < 3.30.

Regarding `N#CC(C(=O)NCC1CCCCC1)c1nc2ccccc2nc1N1CCCCCC1` (stereo not given), the pIC50 was < 3.30.

For the compound `N#CC(C(=O)NCc1ccccc1)c1nc2ccccc2nc1N1CCCCCC1` (stereo not given), the negative logarithm of the IC50 (pIC50) is < 3.30.

In the case of `N#CC(C(=O)NCc1ccccn1)c1nc2ccccc2nc1N1CCCCCC1` (stereo not given), the negative logarithm of the IC50 (pIC50) was < 3.00.

For the compound `N#CC(C(=O)NCc1cccnc1)c1nc2ccccc2nc1N1CCCCCC1` (stereo not given), the pIC50 was < 3.00.

Regarding `COCCCNC(=O)C(C#N)c1nc2ccccc2nc1N1CCCCCC1` (stereo not given), the pIC50 was < 3.82.
